Measured values as given in ChEMBL document CHEMBL1127509, “Antitumor agents. 152. In vitro inhibitory activity of etoposide derivative NPF against human tumor cell lines and a study of its conformation by X-ray crystallography, molecular modeling, and NMR spectroscopy” (1994).

What was measured:
Tumor Cell line [1] = assay: Tested for in vitro inhibitory activity against drug concentration causing 50% cell death inhibition in 56 human tumor cell lines derived from Melanoma in test 6; log10 LC50; type: functional; settings: read-out: Log LC50 (the source's name) (converted)
How it was run: (§1)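 NCI 56-line human tumour panel screen. Cells were seeded in 96-well plates on day 0, mostly at 20 000 cells/well, and preincubated 24 h without drug. Drug was then added at five 10-fold dilutions for a further 48 h. Cells were fixed in situ and stained with SRB, and bound dye was read spectrophotometrically. GI50, TGI (0% growth) and LC50 (−50% growth) were taken versus control. Values are mean-graph midpoints (log10) per test.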

Tumor Cell line [2] = assay: Tested for in vitro inhibitory activity against drug concentration causing total cell growth inhibition in 56 human tumor cell lines derived from ovarian cancer in test 7; log10 TGI50; type: functional; settings: read-out: Log TGI (converted); how it was run: as §1
Tumor Cell line [3] = assay: Tested for in vitro inhibitory activity against drug concentration causing 50% cell death inhibition in 56 human tumor cell lines derived from Ovarian cancer in test 7; log10 LC50; type: functional; settings: read-out: Log LC50 (the source's name) (converted); how it was run: as §1
Tumor Cell line [4] = assay: Tested for in vitro inhibitory activity against drug concentration causing 50% cell death inhibition in 56 human tumor cell lines derived from Renal cancer in test 8; log10 LC50; type: functional; settings: read-out: Log LC50 (the source's name) (converted); how it was run: as §1
Tumor Cell line [5] = assay: Tested for in vitro inhibitory activity against drug concentration causing 50% cell growth inhibition in 56 human tumor cell lines derived from small-cell-lung cancer in test 3; log10 GI50; type: functional; how it was run: as §1
Tumor Cell line [6] = assay: Tested for in vitro inhibitory activity against drug concentration causing total cell growth inhibition in 56 human tumor cell lines derived from colon cancer in test 4; type: functional; settings: read-out: Log TGI (converted); how it was run: as §1
Tumor Cell line [7] = assay: Tested for in vitro inhibitory activity against drug concentration causing total cell growth inhibition in 56 human tumor cell lines derived from CNS cancer in test 5; log10 TGI50; type: functional; settings: read-out: Log TGI (converted); how it was run: as §1
Tumor Cell line [8] = assay: Tested for in vitro inhibitory activity against drug concentration causing total cell growth inhibition in 56 human tumor cell lines derived from leukemia in test 1; log10 TGI50; type: functional; settings: read-out: Log TGI (converted); how it was run: as §1
Tumor Cell line [9] = assay: Tested for in vitro inhibitory activity against drug concentration causing total cell growth inhibition in 56 human tumor cell lines derived from Non small cell lung cancer in test 2; log10 TGI50; type: functional; settings: read-out: Log TGI (converted); how it was run: as §1
Tumor Cell line [10] = assay: Tested for in vitro inhibitory activity against drug concentration causing 50% cell growth inhibition in 56 human tumor cell lines derived from leukemia in test 9; log10 GI50; type: functional; how it was run: as §1
Tumor Cell line [11] = assay: Tested for in vitro inhibitory activity against drug concentration causing 50% cell death inhibition in 56 human tumor cell lines derived from leukemia in test 9; log10 LC50; type: functional; settings: read-out: Log LC50 (the source's name) (converted); how it was run: as §1
Tumor Cell line [12] = assay: Tested for in vitro inhibitory activity against drug concentration causing 50% cell death inhibition in 56 human tumor cell lines derived from Non small cell lung cancer in test 2; log10 LC50; type: functional; settings: read-out: Log LC50 (the source's name) (converted); how it was run: as §1
Homo sapiens = species: Homo sapiens; assay: Tested for in vitro inhibitory activity against drug concentration causing 50% cell growth inhibition in 56 human tumor cell lines derived from Non-small-cell lung cancer in test 2; log10 GI50; type: functional; how it was run: as §1
Tumor Cell line [13] = assay: Tested for in vitro inhibitory activity against drug concentration causing 50% cell growth inhibition in 56 human tumor cell lines derived from CNS cancer in test 5; log10 GI50; type: functional; how it was run: as §1
Tumor Cell line [14] = assay: Tested for in vitro inhibitory activity against drug concentration causing total cell growth inhibition in 56 human tumor cell lines derived from small-cell-lung cancer in test 3; log10 TGI50; type: functional; settings: read-out: Log TGI (converted); how it was run: as §1
Tumor Cell line [15] = assay: Tested for in vitro inhibitory activity against drug concentration causing 50% cell death inhibition in 56 human tumor cell lines derived from colon cancer in test 4; log10 LC50; type: functional; settings: read-out: Log LC50 (the source's name) (converted); how it was run: as §1
Tumor Cell line [16] = assay: Tested for in vitro inhibitory activity against drug concentration causing 50% cell growth inhibition in 56 human tumor cell lines derived from leukemia in test 1; log10 GI50; type: functional; how it was run: as §1
Tumor Cell line [17] = assay: Tested for in vitro inhibitory activity against drug concentration causing 50% cell growth inhibition in 56 human tumor cell lines derived from Ovarian cancer in test 7; log10 GI50; type: functional; how it was run: as §1
Tumor Cell line [18] = assay: Tested for in vitro inhibitory activity against drug concentration causing 50% cell growth inhibition in 56 human tumor cell lines derived from colon cancer in test 4; log10 GI50; type: functional; how it was run: as §1
Tumor Cell line [19] = assay: Tested for in vitro inhibitory activity against drug concentration causing total cell growth inhibition in 56 human tumor cell lines derived from Renal cancer in test 8; log10 TGI50; type: functional; settings: read-out: Log TGI (converted); how it was run: as §1
Tumor Cell line [20] = assay: Tested for in vitro inhibitory activity against drug concentration causing 50% cell death inhibition in 56 human tumor cell lines derived from small cell lung cancer in test 3; log10 LC50; type: functional; settings: read-out: Log LC50 (the source's name) (converted); how it was run: as §1
Tumor Cell line [21] = assay: Tested for in vitro inhibitory activity against drug concentration causing total cell growth inhibition in 56 human tumor cell lines derived from leukemia in test 9; log10 TGI50; type: functional; settings: read-out: Log TGI (converted); how it was run: as §1
Tumor Cell line [22] = assay: Tested for in vitro inhibitory activity against drug concentration causing 50% cell death inhibition in 56 human tumor cell lines derived from leukemia in test 1; log10 LC50; type: functional; settings: read-out: Log LC50 (the source's name) (converted); how it was run: as §1
Tumor Cell line [23] = assay: Tested for in vitro inhibitory activity against drug concentration causing 50% cell growth inhibition in 56 human tumor cell lines derived from Melanoma in test 6; log10 GI50; type: functional; how it was run: as §1
Tumor Cell line [24] = assay: Tested for in vitro inhibitory activity against drug concentration causing 50% cell death inhibition in 56 human tumor cell lines derived from CNS cancer in test 5; log10 LC50; type: functional; settings: read-out: Log LC50 (the source's name) (converted); how it was run: as §1
Tumor Cell line [25] = assay: Tested for in vitro inhibitory activity against drug concentration causing 50% cell growth inhibition in 56 human tumor cell lines derived from renal cancer in test 8; log10 GI50; type: functional; how it was run: as §1
Tumor Cell line [26] = assay: Tested for in vitro inhibitory activity against drug concentration causing total cell growth inhibition in 56 human tumor cell lines derived from Melanoma in test 6; log10 TGI50; type: functional; settings: read-out: Log TGI (converted); how it was run: as §1
Tumor Cell line [27] = assay: Tested for in vitro inhibitory activity against drug concentration causing 50% cell growth inhibition in 56 human tumor cell lines derived from leukemia; log10 GI50; type: functional
How it was run: (§2)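 NCI screen: cells plated on day 0 (mostly 20 000 cells/well) and preincubated drug-free for 24 h. Drug then added at five 10-fold dilutions for 48 h. Cells were fixed in situ, stained with sulforhodamine B, and the solubilized bound dye read spectrophotometrically. GI50, the concentration giving 50% growth inhibition versus control, was taken from dose-response curves.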

P388 = assay: Tested for in vitro inhibitory activity against drug concentration causing 50% cell growth inhibition in P388/ADR cell lines; log10 GI50; type: functional, Homo sapiens; settings: Mus musculus; how it was run: as §2

For `COc1cc([C@@H]2c3cc4c(cc3[C@@H](Nc3ccc(F)cc3)[C@H]3COC(=O)[C@H]23)OCO4)cc(OC)c1O`, which CC50 (Tumor Cell line [1]) is on record?
Its CC50 is 1 µM.

And the TGI (Tumor Cell line [2])?
The TGI was 12 µM.

And the CC50 (Tumor Cell line [3])?
Its CC50 is 79.4 µM.

And the CC50 (Tumor Cell line [4])?
The CC50 was 1 µM.

What about the GI50 (Tumor Cell line [5]) of the same compound?
The GI50 was 1.41 µM.

What about the TGI (Tumor Cell line [6]) of the same compound?
The TGI was 1 µM.

And the TGI (Tumor Cell line [7])?
The TGI was 11 µM.

What about the TGI (Tumor Cell line [8]) of the same compound?
The TGI was 9.77 µM.

And the TGI (Tumor Cell line [9])?
Its TGI is 12.3 µM.

And the GI50 (Tumor Cell line [10])?
The GI50 was 0.813 µM.

What about the CC50 (Tumor Cell line [11]) of the same compound?
Its CC50 is 61.7 µM.

And the CC50 (Tumor Cell line [12])?
The CC50 was 66.1 µM.

What about the GI50 (Homo sapiens) of the same compound?
The GI50 was 0.813 µM.

And the GI50 (Tumor Cell line [13])?
The GI50 was 1.35 µM.

And the TGI (Tumor Cell line [14])?
Its TGI is 9.55 µM.

And the CC50 (Tumor Cell line [15])?
The CC50 was 1 µM.

And the GI50 (Tumor Cell line [16])?
Its GI50 is 1.1 µM.

And the GI50 (Tumor Cell line [17])?
Its GI50 is 0.871 µM.

What about the GI50 (Tumor Cell line [18]) of the same compound?
The GI50 was 0.708 µM.

And the TGI (Tumor Cell line [19])?
Its TGI is 0.977 µM.

What about the CC50 (Tumor Cell line [20]) of the same compound?
Its CC50 is 61.7 µM.

And the TGI (Tumor Cell line [21])?
Its TGI is 8.71 µM.

And the CC50 (Tumor Cell line [22])?
Its CC50 is 61.7 µM.

And the GI50 (Tumor Cell line [23])?
Its GI50 is 0.661 µM.

What about the CC50 (Tumor Cell line [24]) of the same compound?
Its CC50 is 63.1 µM.

What about the GI50 (Tumor Cell line [25]) of the same compound?
The GI50 was 0.646 µM.

What about the TGI (Tumor Cell line [26]) of the same compound?
Its TGI is 0.977 µM.

Which GI50 (Tumor Cell line [27]) does the source give for `COc1cc([C@@H]2c3cc4c(cc3[C@@H](O[C@@H]3O[C@@H]5CO[C@@H](C)O[C@H]5[C@H](O)[C@H]3O)[C@H]3COC(=O)[C@H]23)OCO4)cc(OC)c1O` [ETOPOSIDE] here?
Its GI50 is 83.2 µM.

And the GI50 (P388)?
Its GI50 is 63.1 µM.
